Experimental data reported in ChEMBL document CHEMBL3244007, “Resolution of antimalarial agents via complex formation with alpha-(2,4,5,7-tetranitro-9-fluorenylideneaminooxy) propionic acid” (J Med Chem, 1978).
The source made the active and inactive calls. The rule behind the calls is not given here.

Legend:
Plasmodium berghei [1] = assay: Antimalarial activity against Plasmodium berghei infected in mouse assessed as change in mean survival time at 1.25 mg/kg (reference value: 6.2 +/- 0.5 days); format: functional
Plasmodium berghei [2] = assay: Antimalarial activity against Plasmodium berghei infected in mouse assessed as change in mean survival time at 2.5 mg/kg (reference value: 6.2 +/- 0.5 days); format: functional
Plasmodium berghei [3] = assay: Antimalarial activity against Plasmodium berghei infected in mouse assessed as change in mean survival time at 5 mg/kg (reference value: 6.2 +/- 0.5 days); format: functional
Plasmodium berghei [4] = assay: Antimalarial activity against Plasmodium berghei infected in mouse assessed as change in mean survival time at 10 mg/kg (reference value: 6.2 +/- 0.5 days); format: functional
Plasmodium berghei [5] = assay: Antimalarial activity against Plasmodium berghei infected in mouse assessed as change in mean survival time at 20 mg/kg (reference value: 6.2 +/- 0.5 days); format: functional
Mus musculus [6] = assay: Toxicity in mouse infected with Plasmodium berghei assessed as mortality at 160 mg/kg after 2 to 5 days; format: organism-based; design: dose 160 mg/kg; details: in vivo
Mus musculus [7] = assay: Toxicity in mouse infected with Plasmodium berghei assessed as mortality at 320 mg/kg after 2 to 5 days; format: organism-based; design: dose 320 mg/kg; details: in vivo
Mus musculus [8] = assay: Toxicity in mouse infected with Plasmodium berghei assessed as mortality at 640 mg/kg after 2 to 5 days; format: organism-based; design: dose 640 mg/kg; details: in vivo
Plasmodium cynomolgi [9] = assay: Antimalarial activity against Plasmodium cynomolgi infected in rhesus monkey assessed as relapse time at 0.375 mg/kg qd for 7 days in presence of chloroquine; format: functional
Plasmodium cynomolgi [10] = assay: Antimalarial activity against Plasmodium cynomolgi infected in rhesus monkey assessed as relapse time at 0.5 mg/kg qd for 7 days in presence of chloroquine; format: functional
Plasmodium berghei [11] = assay: Antimalarial activity against Plasmodium berghei infected in mouse assessed as change in mean survival time at 40 mg/kg (reference value: 6.2 +/- 0.5 days); format: functional
Plasmodium berghei [12] = assay: Antimalarial activity against Plasmodium berghei infected in mouse assessed as change in mean survival time at 80 mg/kg (reference value: 6.2 +/- 0.5 days); format: functional
Rhesus monkey = assay: Toxicity in rhesus monkey at 0.375 to 0.75 mg/kg; format: organism-based, Macaca mulatta; design: dose 0.375-0.75 mg/kg; details: in vivo
Plasmodium cynomolgi [13] = assay: Antimalarial activity against Plasmodium cynomolgi infected in rhesus monkey assessed as cured animal at 0.75 mg/kg qd for 7 days measured after 105 days in presence of chloroquine; format: functional, organism-based; design: dose 0.75 mg/kg
Summary of the method: (§1)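 Test compounds were given as phosphate salts, with doses expressed as free base, once daily for 7 days together with chloroquine at 2.5 mg per kg body weight. An animal was scored as cured when thick blood films stayed parasite-negative for 105 days or more after the last dose.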

Plasmodium cynomolgi [14] = assay: Antimalarial activity against Plasmodium cynomolgi infected in rhesus monkey assessed as cured animal at 0.375 mg/kg qd for 7 days measured after 105 days in presence of chloroquine; format: functional, organism-based; design: dose 0.375 mg/kg; summary of the method: as §1
Plasmodium cynomolgi [15] = assay: Antimalarial activity against Plasmodium cynomolgi infected in rhesus monkey assessed as cured animal at 0.5 mg/kg qd for 7 days measured after 105 days in presence of chloroquine; format: functional, organism-based; design: dose 0.5 mg/kg; summary of the method: as §1
Plasmodium berghei [16] = assay: Antimalarial activity against Plasmodium berghei infected in mouse assessed as change in mean survival time at 160 mg/kg (reference value: 6.2 +/- 0.5 days); format: functional
Plasmodium berghei [17] = assay: Antimalarial activity against Plasmodium berghei infected in mouse assessed as change in mean survival time at 320 mg/kg (reference value: 6.2 +/- 0.5 days); format: functional
Plasmodium berghei [18] = assay: Antimalarial activity against Plasmodium berghei infected in mouse assessed as change in mean survival time at 640 mg/kg (reference value: 6.2 +/- 0.5 days); format: functional

## Nc1nc(N)c2c(n1)CCC(S(=O)(=O)c1ccc3ccccc3c1)C2 (single isomer, unassigned; (-))
Plasmodium berghei [1]
  MST: 1.3 days
Plasmodium berghei [2]
  MST: 3.1 days
Plasmodium berghei [3]
  MST: 4.9 days
Plasmodium berghei [4]
  MST: 7.1 days
Plasmodium berghei [5]
  MST: 11.3 days
Mus musculus [6]
  Activity: Toxic
Mus musculus [7]
  Activity: Toxic
Mus musculus [8]
  Activity: Toxic

## COc1cc(NC(C)CCCN)c2ncccc2c1.O=P(O)(O)O.O=P(O)(O)O (single isomer, unassigned; (-)) [PRIMAQUINE PHOSPHATE]
Plasmodium cynomolgi [9]
  Time: 11 days
Plasmodium cynomolgi [10]
  Time: 16 days

## CCCCN(CCCC)CCC(O)c1cc2c(Cl)cc(Cl)cc2c2cc(C(F)(F)F)ccc12 (stereo in doubt; (+)-8) [HALOFANTRINE]
Plasmodium berghei [1]
  MST: 0.5 days
Plasmodium berghei [2]
  MST: 3.1 days
Plasmodium berghei [3]
  MST: 7.5 days
Plasmodium berghei [4]
  MST: 10.3 days
Plasmodium berghei [5]
  MST: 11.1 days
Plasmodium berghei [11]; 40 mg/kg
  MST: 14.5 days
Plasmodium berghei [12]; 80 mg/kg
  MST: 16.9 days

## CCCCN(CCCC)CCC(O)c1cc2c(Cl)cc(Cl)cc2c2cc(C(F)(F)F)ccc12 (stereo in doubt; (-)-8) [HALOFANTRINE]
Plasmodium berghei [1]
  MST: 0.1 days
Plasmodium berghei [2]
  MST: 0.3 days
Plasmodium berghei [3]
  MST: 1.5 days
Plasmodium berghei [4]
  MST: 5.1 days
Plasmodium berghei [5]
  MST: 8.9 days
Plasmodium berghei [11]; 40 mg/kg
  MST: 12.5 days
Plasmodium berghei [12]; 80 mg/kg
  MST: 13.2 days

## COc1cc(NC(C)CCCN)c2ncccc2c1.O=P(O)(O)O.O=P(O)(O)O (stereo in doubt; (+)-5) [PRIMAQUINE PHOSPHATE]
Plasmodium cynomolgi [9]
  Time: 10 days
Plasmodium cynomolgi [10]
  Time: 28 days
Rhesus monkey
  Activity: Toxic

## COc1cc(NC(C)CCCN)c2ncccc2c1 (racemic)
Plasmodium cynomolgi [13]
  Activity: Active
Plasmodium cynomolgi [14]
  Activity: inactive
Plasmodium cynomolgi [15]
  Activity: Active

## CCCCN(CCCC)CC(O)c1cc(-c2ccc(C(F)(F)F)cc2)nc(-c2ccc(C(F)(F)F)cc2)c1 (stereo in doubt; (+)-2)
Plasmodium berghei [4]
  MST: 3.9 days
Plasmodium berghei [5]
  MST: 10.7 days
Plasmodium berghei [11]; 40 mg/kg
  MST: 18.1 days
Plasmodium berghei [12]; 80 mg/kg
  MST: 25.6 days

## COc1cc(NC(C)CCCN)c2ncccc2c1 (single isomer, unassigned; (-))
Plasmodium cynomolgi [13]
  Activity: Active

## COc1cc(NC(C)CCCN)c2ncccc2c1 (stereo in doubt; (+)-5)
Plasmodium cynomolgi [13]
  Activity: Active

## Nc1nc(N)c2c(n1)CCC(S(=O)(=O)c1ccc3ccccc3c1)C2 (single isomer, unassigned; (+))
Plasmodium berghei [5]
  MST: 0.3 days
Plasmodium berghei [11]
  MST: 1.7 days
Plasmodium berghei [12]
  MST: 4.5 days
Plasmodium berghei [16]
  MST: 6.9 days
Plasmodium berghei [17]
  MST: 9.1 days

## CCCCN(CCCC)CC(O)c1cc(-c2ccc(C(F)(F)F)cc2)nc(-c2ccc(C(F)(F)F)cc2)c1 (racemic)
Plasmodium berghei [4]
  MST: 5.5 days
Plasmodium berghei [5]
  MST: 8.6 days

## Nc1nc(N)c2c(n1)CCC(S(=O)(=O)c1ccc3ccccc3c1)C2 (racemic)
Plasmodium berghei [1]
  MST: 4.9 days
Plasmodium berghei [2]
  MST: 7.5 days
Plasmodium berghei [3]
  MST: 10.7 days
Plasmodium berghei [4]
  MST: 11.9 days

## CCCCN(CCCC)CC(O)c1cc(-c2ccc(C(F)(F)F)cc2)nc(-c2ccc(C(F)(F)F)cc2)c1 (single isomer, unassigned; (-))
Plasmodium berghei [4]
  MST: 1.3 days
Plasmodium berghei [5]
  MST: 3.1 days
Plasmodium berghei [11]; 40 mg/kg
  MST: 10.5 days
Plasmodium berghei [12]; 80 mg/kg
  MST: 13.1 days
Plasmodium berghei [16]
  MST: 19.9 days

## CCCCN(CCCC)CC(O)c1cc(-c2ccc(Cl)c(Cl)c2)nc2c(Cl)cc(Cl)cc12 (single isomer, unassigned; (-))
Plasmodium berghei [5]
  MST: 3.8 days
Plasmodium berghei [11]; 40 mg/kg
  MST: 7.8 days
Plasmodium berghei [12]; 80 mg/kg
  MST: 9 days
Plasmodium berghei [16]
  MST: 12.8 days

## CCCCN(CCCC)CCC(O)c1cc2c(Cl)cc(Cl)cc2c2cc(C(F)(F)F)ccc12 (racemic) [HALOFANTRINE]
Plasmodium berghei [3]
  MST: 9.3 days
Plasmodium berghei [4]
  MST: 14.9 days

## CCCCN(CCCC)CC(O)c1cc(-c2ccc(Cl)c(Cl)c2)nc2c(Cl)cc(Cl)cc12 (single isomer, unassigned; (+))
Plasmodium berghei [1]
  MST: 0.5 days
Plasmodium berghei [2]
  MST: 0.5 days
Plasmodium berghei [3]
  MST: 3.5 days
Plasmodium berghei [4]
  MST: 6.9 days
Plasmodium berghei [5]
  MST: 10 days
Plasmodium berghei [11]; 40 mg/kg
  MST: 11.8 days

## CCCCCCCN(CCCCCCC)CC(O)c1cc2ccccc2c2cc(Br)ccc12 (racemic)
Plasmodium berghei [5]
  MST: 2.9 days
Plasmodium berghei [11]; 40 mg/kg
  MST: 6.9 days
Plasmodium berghei [12]; 80 mg/kg
  MST: 11.3 days
Plasmodium berghei [16]; 160 mg/kg
  MST: 15.3 days
Plasmodium berghei [17]; 320 mg/kg
  MST: 25.9 days

## CCCCCCCN(CCCCCCC)CC(O)c1cc2ccccc2c2cc(Br)ccc12 (single isomer, unassigned; (+))
Plasmodium berghei [5]
  MST: 0.5 days
Plasmodium berghei [11]; 40 mg/kg
  MST: 1.7 days
Plasmodium berghei [12]; 80 mg/kg
  MST: 4.1 days
Plasmodium berghei [16]; 160 mg/kg
  MST: 6.7 days
Plasmodium berghei [17]; 320 mg/kg
  MST: 9.3 days
Plasmodium berghei [18]
  MST: 14.9 days

## CCCCN(CCCC)CC(O)c1cc(-c2ccc(Cl)c(Cl)c2)nc2c(Cl)cc(Cl)cc12 (racemic)
Plasmodium berghei [1]
  MST: 0.3 days
Plasmodium berghei [2]
  MST: 4.1 days
Plasmodium berghei [3]
  MST: 6.1 days
Plasmodium berghei [4]
  MST: 10.7 days
Plasmodium berghei [5]
  MST: 14.9 days
Plasmodium berghei [11]; 40 mg/kg
  MST: 11.9 days
Plasmodium berghei [12]; 80 mg/kg
  MST: 22.9 days

## CCCCCCCN(CCCCCCC)CC(O)c1cc2ccccc2c2cc(Br)ccc12 (stereo in doubt; (-)-3)
Plasmodium berghei [5]
  MST: 0.3 days
Plasmodium berghei [11]; 40 mg/kg
  MST: 2.1 days
Plasmodium berghei [12]; 80 mg/kg
  MST: 3.9 days
Plasmodium berghei [16]; 160 mg/kg
  MST: 5.3 days
Plasmodium berghei [17]; 320 mg/kg
  MST: 6.1 days
Plasmodium berghei [18]
  MST: 11.1 days
